Values joined by “and” are separate entries in the source; they are usually repeats but may differ in a detail not shown here. Identical values can stand only once. “Also recorded” adds a separate entry of the source.
Test system: patients with advanced or metastatic solid tumors
Assay: Safety, tolerability and DLTs
Format: in vivo, human
Conditions: for Treatment-related AE: decreased appetite / Treatment-related AE: fatigue / Treatment-related AE: hyperglycemia / Treatment-related AE: pruritus / Treatment-related AE: rash: all patients (17)
How it was run: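 3 + 3 escalation starting at 16 mg/day once daily or 24 mg/day intermittent (4 days on/3 days off) in 21-day cycles. AEs graded by CTCAE v5.0. DLTs were selected lab abnormalities or AEs at least possibly drug-related during cycle 1, assessed in patients with a DLT or ≥80% of planned doses taken.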

[1] = all patients (N = 17), any grade
[2] = all patients (N = 17), grade ≥3
[3] = dose escalation intermittent 24 mg (n = 4)
[4] = dose escalation intermittent 28 mg (n = 3)
[5] = dose escalation intermittent total (n = 7), any grade
[6] = dose escalation intermittent total (n = 7), grade ≥3
[7] = dose escalation o.d. 16 mg (n = 3)
[8] = dose escalation o.d. 20 mg (n = 6)

`C[C@]1(O)C[C@@](N)(c2ccc(-c3nc4n(c3-c3ccccc3)COc3ccncc3-4)cc2)C1` [TAS-117] was tested, and the DLTs (16 mg o.d.) was “no DLTs”, the “Time to resolution of DLT” value (20 mg o.d., grade 3 neutropenic infection, dose not modified) was no more than 6 days and the DLT event (20 mg o.d., one patient) was “grade 3 neutropenic infection”. For the same compound, the DLT event (28 mg intermittent dosing, two patients) was “grade 3 oral mucositis; also recorded: grade 3 stomatitis”, the “Time to resolution of DLT (stomatitis)” value (28 mg intermittent, TAS-117 paused, per patient) was ≤ 6 days and ≤ 7 days and the “Grade ≥3 TRAEs” value (16-mg o.d. dose cohort) was 33.3%. For the same compound, the TRAEs (16-mg o.d. dose cohort) was 66.7%, the TRAEs reported (16-mg o.d. dose level) was “rash (grade 3) and hyperglycemia (grade 2)” and the “Grade ≥3 TRAEs” value (20-mg o.d. dose cohort) was 66.7%. The TRAEs (20-mg o.d. dose cohort) was 100%, the “Patients with treatment discontinued due to a TRAE” value (20-mg o.d. dose group) was 50.0% and the “Patients with grade ≥3 TRAEs” value (20-mg o.d. dose level, out of six) was “four”. The “Any-grade TRAEs” value (24-mg intermittent dose group) was 50.0%, the “Grade ≥3 TRAEs” value (24-mg intermittent dose group) was 25.0% and the “Any-grade TRAEs” value (28-mg intermittent dose group) was 100.0%. The “Grade ≥3 TRAEs” value (28-mg intermittent dose group) was 66.7%, the “Patients with any TRAE” value (DRC 16 mg o.d. (n = 1)) was 0 n (%) and the “Treatment-related AE: decreased appetite” value (all grade) was 17.6%. For the same compound, the “Treatment-related AE: fatigue” value (all grade) was 35.3%, the “Treatment-related AE: hyperglycemia” value (all grade) was 29.4% and the “Treatment-related AE: pruritus” value (all grade) was 29.4%. For the same compound, the “Treatment-related AE: rash” value (all grade) was 58.8%, the “Treatment-related AE: decreased appetite” value (grade ≥3) was 0% and the “Treatment-related AE: fatigue” value (grade ≥3) was 1%. The “Treatment-related AE: hyperglycemia” value (grade ≥3) was 1%, the “Treatment-related AE: pruritus” value (grade ≥3) was 0% and the “Treatment-related AE: rash” value (grade ≥3) was 17.6%. For the same compound, the “Patients with any TRAE” value [1] was 13 (76.5) n (%), the “TRAE: Decreased appetite” value [1] was 3 (17.6) n (%) and the “TRAE: Diarrhea” value [1] was 3 (17.6) n (%). For the same compound, the “TRAE: Fatigue” value [1] was 6 (35.3) n (%), the “TRAE: Hyperglycemia” value [1] was 5 (29.4) n (%) and the “TRAE: Nausea” value [1] was 2 (11.8) n (%). For the same compound, the “TRAE: Pruritus” value [1] was 5 (29.4) n (%), the “TRAE: Rash” value [1] was 10 (58.8) n (%) and the “TRAE: Rash maculopapular” value [1] was 2 (11.8) n (%). For the same compound, the “TRAE: Stomatitis” value [1] was 3 (17.6) n (%), the “Patients with any TRAE” value [2] was 8 (47.1) n (%) and the “TRAE: Fatigue” value [2] was 1 (5.9) n (%). The “TRAE: Hyperglycemia” value [2] was 1 (5.9) n (%), the “TRAE: Rash” value [2] was 3 (17.6) n (%) and the “TRAE: Rash maculopapular” value [2] was 2 (11.8) n (%). The “TRAE: Stomatitis” value [2] was 2 (11.8) n (%), the Tolerability (at the RP2D, 16 mg o.d.) was “tolerable, with a manageable safety profile; also recorded: tolerable, with a manageable AE profile” and the “Patients with any TRAE” value [3] was 2 (50.0) n (%). The “TRAE: Fatigue” value [3] was 2 (50.0) n (%), the “TRAE: Hyperglycemia” value [3] was 1 (25.0) n (%) and the “TRAE: Pruritus” value [3] was 2 (50.0) n (%). The “TRAE: Rash” value [3] was 2 (50.0) n (%), the “Patients with any TRAE” value [4] was 3 (100) n (%) and the “TRAE: Decreased appetite” value [4] was 2 (66.7) n (%). The “TRAE: Fatigue” value [4] was 2 (66.7) n (%), the “TRAE: Hyperglycemia” value [4] was 2 (66.7) n (%) and the “TRAE: Pruritus” value [4] was 2 (66.7) n (%). For the same compound, the “TRAE: Rash” value [4] was 2 (66.7) n (%), the “TRAE: Rash maculopapular” value [4] was 1 (33.3) n (%) and the “TRAE: Stomatitis” value [4] was 3 (100) n (%). For the same compound, the “Patients with any TRAE” value [5] was 5 (71.4) n (%), the “TRAE: Decreased appetite” value [5] was 2 (28.6) n (%) and the “TRAE: Diarrhea” value [5] was 1 (14.3) n (%). For the same compound, the “TRAE: Fatigue” value [5] was 4 (57.1) n (%), the “TRAE: Hyperglycemia” value [5] was 3 (42.9) n (%) and the “TRAE: Nausea” value [5] was 1 (14.3) n (%). For the same compound, the “TRAE: Pruritus” value [5] was 4 (57.1) n (%), the “TRAE: Rash” value [5] was 4 (57.1) n (%) and the “TRAE: Rash maculopapular” value [5] was 1 (14.3) n (%). For the same compound, the “TRAE: Stomatitis” value [5] was 3 (42.9) n (%), the “Patients with any TRAE” value [6] was 3 (42.9) n (%) and the “TRAE: Hyperglycemia” value [6] was 1 (14.3) n (%). The “TRAE: Rash” value [6] was 1 (14.3) n (%), the “TRAE: Rash maculopapular” value [6] was 1 (14.3) n (%) and the “TRAE: Stomatitis” value [6] was 2 (28.6) n (%). For the same compound, the “Patients with any TRAE” value [7] was 2 (66.7) n (%), the “TRAE: Hyperglycemia” value [7] was 1 (33.3) n (%) and the “TRAE: Rash” value [7] was 2 (66.7) n (%). For the same compound, the “Patients with any TRAE” value [8] was 6 (100) n (%), the “TRAE: Decreased appetite” value [8] was 1 (16.7) n (%) and the “TRAE: Diarrhea” value [8] was 2 (33.3) n (%). The “TRAE: Fatigue” value [8] was 2 (33.3) n (%).
